Screens from PubChem BioAssay.
Rows were chosen to be rich in hits. Some 2.6% of all compounds tested hit in one or more screens of this group.
Platelet DG rel: modulates dense granule release in human platelets; human platelet-rich plasma, SFLLRN dense granule ATP release, luminescence; inhibition, %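 (compounds screened at 7.5 µM in platelet-rich plasma)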; 300,000 tested, 0.22% active; AID 1663;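 active = mean replicate score, as percent of positive control, at or above 50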
TAAR1 antagonist: human TAAR1 antagonism | Q96RJ0 | CHO RD-HGA16 TAAR1, Fluo-8 calcium fluorescence, antagonist | inhibition, % at 3 µM | 360,000 tested, 1.5% active | AID 624466;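 active = inhibition above a per-plate cutoff, the mean inhibition of test compounds on that plate plus 3 SD, cut at about 49% in these data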
Target sequence (Q96RJ0 whole entry, looked up): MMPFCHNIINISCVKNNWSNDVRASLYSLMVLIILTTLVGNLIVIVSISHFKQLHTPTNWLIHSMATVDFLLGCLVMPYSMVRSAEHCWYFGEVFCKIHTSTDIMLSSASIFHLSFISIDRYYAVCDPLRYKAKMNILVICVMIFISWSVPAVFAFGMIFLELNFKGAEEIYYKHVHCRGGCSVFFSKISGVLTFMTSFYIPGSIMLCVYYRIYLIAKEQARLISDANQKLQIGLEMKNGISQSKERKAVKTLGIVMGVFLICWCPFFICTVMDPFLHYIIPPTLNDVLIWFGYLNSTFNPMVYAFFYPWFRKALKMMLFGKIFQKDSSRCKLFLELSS
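Test system: hTAAR1-expressing CHO RD-HGA16 cells, Gα16-coupled; Probe or stimulus: EC80 β-phenethylamine stimulus; Compound dosing: single nominal final test compound concentration of 3 µM; Timing: 140 s kinetic read after compound, 140 s after agonist; Signal: Fluo-8 calcium-sensitive fluorescence; Measure: % inhibition of agonist calcium response; Controls: DMSO and EC80 PEA controls.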
VLA-4 inh: inhibition in a human VLA-4 binding assay; P13612; VLA-4 expressing cells, ligand binding flow cytometry; 330,000 tested, 0.2% active; AID 2557; inhibition, % (about 7 µM as worked out from the volumes in the protocol); in the data active = inhibition above about 50%
TAAR1 ag: human TAAR1 agonism; Q96RJ0; CHO RD-HGA16 TAAR1, Fluo-8 calcium fluorescence; vehicle wells 0%, saturating PEA agonist 100%; activation, % at 3 µM; 360,000 tested, 0.99% active;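 active = activation above the mean activation of all test compounds in the run plus 3 SD, cut at about 38% in these data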
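System: CHO RD-HGA16 cells carrying human TAAR1 plus Gα16; Incubation: 17-24 h seeding, 75 min 37 °C dye, 30 min RT; Measured by: Fluo-8 fluorescence, 5 s baseline then 140 s kinetic read; Control set: DMSO and PEA EC100; Replication: single well for each compound.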
Rce1 inh: inhibitors of yeast Ras-converting enzyme; yeast membranes, quenched prenylated peptide cleavage fluorescence; calls only; 290,000 tested, 0.27% active; AID 2563;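 active = fall in fluorescence gain of 50% or more versus controls, with final raw signal at or below 3038400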
Target sequence (Q03530 whole entry, looked up): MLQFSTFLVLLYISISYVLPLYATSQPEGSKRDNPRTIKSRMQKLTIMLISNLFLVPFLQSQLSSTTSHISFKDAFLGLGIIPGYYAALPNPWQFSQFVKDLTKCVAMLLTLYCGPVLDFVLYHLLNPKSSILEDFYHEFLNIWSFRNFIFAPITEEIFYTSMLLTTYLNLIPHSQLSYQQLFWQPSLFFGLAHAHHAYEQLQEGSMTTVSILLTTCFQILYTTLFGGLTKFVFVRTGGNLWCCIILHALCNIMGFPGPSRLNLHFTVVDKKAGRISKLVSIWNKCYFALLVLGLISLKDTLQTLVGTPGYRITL
TAAR1 nonsel count: nonselective antagonist in TAAR1 antagonist counter-screen; counterscreen cell line, calcium fluorescence, antagonist mode; 2,400 tested, 77% active; shares compounds with TAAR1 antagonist; AID 651780; inhibition, % at 3 µM; in the data active = inhibition above about 22%;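 note: CHO-Ga16 host cells stimulated with ATP at an EC80 level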
TAAR1 ant conf: human TAAR1 antagonism, confirmed. 2,400 tested, 40% active. inhibition, % at 3 µM. shares compounds with TAAR1 antagonist. TAAR1-expressing cells, fluorescence antagonist read-out. AID 651785; in the data active = inhibition above about 49%;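 note: CHO-Ga16 host cells challenged with agonist PEA near its EC80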
Ga16 nonsel ag: counter-screen for TAAR1 antagonists: nonselective Ga16 agonists; Ga16-expressing cells, calcium fluorescence, agonist counterscreen; activation, % at 3 µM; 2,400 tested, 18% active; shares compounds with TAAR1 antagonist; AID 651953; in the data active = activation above about 12%
TAAR1 ag count: activates human TAAR1 in antagonist counter-screen; 2,400 tested, 2% active; shares compounds with TAAR1 antagonist; activation, % at 3 µM; hTAAR1 cell line, fluorescence activation, agonist mode; in the data active = activation above about 37%;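 note: CHO cells stably expressing TAAR1 with calcium dye readout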
Each line names hits and unclear results; the compound was inactive in the other large screens (follow-up assays come after a bar, where shown).

COc1ccccc1N1CCN(Cc2ccc(-c3ccccc3[N+](=O)[O-])o2)CC1	TAAR1 antagonist 88.2 | TAAR1 nonsel count 28.4 | TAAR1 ant conf 54.9 | Ga16 nonsel ag inactive | TAAR1 ag count inactive
COc1ccc(N(CC(=O)NCCSCc2ccc(C)cc2)S(=O)(=O)c2ccccc2)cc1	TAAR1 antagonist 68.6 | TAAR1 nonsel count 36.6 | TAAR1 ant conf 56.3 | Ga16 nonsel ag inactive | TAAR1 ag count inactive
COc1ccc(CCN=C(N)NS(=O)(=O)c2cc(F)ccc2F)cc1	none
COc1ccc(CCNc2oc(COc3ccccc3F)nc2C#N)cc1OC	TAAR1 antagonist 58.7 (no result: Platelet DG rel, Rce1 inh) | TAAR1 nonsel count 36.5 | TAAR1 ant conf 48.8 | Ga16 nonsel ag 12.2 | TAAR1 ag count inactive
O=C(NCc1ccc(F)cc1)c1cccc2c1C(=O)c1ccc(N3CCOCC3)cc1S2(=O)=O	TAAR1 antagonist 55.5 (no result: Platelet DG rel, Rce1 inh) | TAAR1 nonsel count 27.4 | TAAR1 ant conf inactive | Ga16 nonsel ag inactive | TAAR1 ag count inactive
CCOc1ncccc1C(=O)NCc1ccccc1F	none
Cc1ccc(C(=O)Nc2ccc(C(=O)N3CCCCC3)cc2)cc1	none
C[C@@]12C(=O)N(Cc3ccc(-c4ccccc4)cc3)CC(=O)N1[C@H](/C=C/c1ccccc1)[C@@H]1C(=O)N(c3ccccc3)C(=O)[C@@H]12	TAAR1 antagonist 53.9 | TAAR1 nonsel count 30.2 | TAAR1 ant conf inactive | Ga16 nonsel ag inactive | TAAR1 ag count inactive
CC(=O)CCC(=O)NCCc1ccccc1F	none
CCC(=O)N1Cc2cc(C(=O)Nc3nccs3)nc(-c3cccc(-c4ccccc4OC)c3)c2[C@@H]1CCO	TAAR1 antagonist 73.4 (no result: Platelet DG rel, VLA-4 inh, Rce1 inh) | TAAR1 nonsel count 28.6 | TAAR1 ant conf inactive | Ga16 nonsel ag inactive | TAAR1 ag count inactive
Cc1c(C(=O)N2CCN(Cc3ccc4c(c3)OCO4)CC2)sc2ncnc(N3CCN(c4ccccc4F)CC3)c12	TAAR1 antagonist 77.3 | TAAR1 nonsel count 34.2 | TAAR1 ant conf 50.4 | Ga16 nonsel ag inactive | TAAR1 ag count inactive
CC(OCC(O)CNCC1COc2ccccc2O1)c1ccc(Cl)cc1 (stereo not drawn)	none
O=c1[nH]c(=O)n(C(c2ccccc2)c2ccccc2)cc1Br	none
Cc1ccc(S(=O)(=O)NC(CC(=O)O)c2ccco2)cc1 (stereo not drawn)	none
O=C(NCCc1ccccc1)c1cccc2c1C(=O)c1ccc(N3CCOCC3)cc1S2(=O)=O	TAAR1 antagonist 50.5 (no result: Platelet DG rel, Rce1 inh) | TAAR1 nonsel count 23.8 | TAAR1 ant conf inactive | Ga16 nonsel ag inactive | TAAR1 ag count inactive
COc1ccccc1N1CCN(CCCNc2c(C)c(=O)n(C)c(=O)n2C)CC1	none
Nc1c(C(=O)NCC2CCCO2)sc2nc3c(c(-c4ccco4)c12)CC/C3=C\c1ccco1 (stereo not drawn)	TAAR1 antagonist 52.9 (no result: Platelet DG rel, VLA-4 inh, Rce1 inh) | TAAR1 nonsel count inactive | TAAR1 ant conf inactive | Ga16 nonsel ag inactive | TAAR1 ag count inactive
Cc1ccc(-c2nn(-c3ccccc3)cc2C(=O)Nc2ccc(C(=O)O)cc2)cc1	none
COC(=O)[C@]12CCCCC=C1N(Cc1ccc(Cl)cc1Cl)C(=O)[C@H](CC(=O)N1CCC(c3ccccc3)CC1)C2	none (no result: Platelet DG rel, VLA-4 inh, Rce1 inh)
O=C(Nc1c(F)cccc1F)c1cnc(N2CCN(c3ccccn3)CC2)c2ccccc12	TAAR1 antagonist 63.3 | TAAR1 nonsel count 34.6 | TAAR1 ant conf 59.6 | Ga16 nonsel ag inactive | TAAR1 ag count inactive
COC(=O)[C@]12CCCCC=C1N(Cc1ccco1)C(=O)[C@H](CC(=O)NCc1ccccc1)C2	none (no result: Platelet DG rel, VLA-4 inh, Rce1 inh)
Cn1c2ccccc2c(=O)c2ccc(C#CC3(O)CCCCC3)cc21	TAAR1 antagonist 70.7 | TAAR1 nonsel count 38.1 | TAAR1 ant conf 54.7 | Ga16 nonsel ag inactive | TAAR1 ag count inactive
Cc1ccc(C(C)C)c(OCc2ccc(C(=O)N/N=C/c3ccc(O)c(O)c3)cc2)c1	none
C#CC(CC)(CC)NC(=O)c1nn(-c2ccccc2Cl)c(C)cc1=O	none
COc1cc2ccccc2cc1C(=O)OCC(=O)N(CC(C)C)c1c(N)n(Cc2ccccc2)c(=O)[nH]c1=O	none
CCn1cc(C(=O)NCC2CCCO2)c(=O)c2cc(S(=O)(=O)N(C)C3CCCCC3)ccc21 (stereo not drawn)	TAAR1 antagonist 52.0 | TAAR1 nonsel count inactive | TAAR1 ant conf inactive | Ga16 nonsel ag inactive | TAAR1 ag count inactive
COCCNc1nc(Oc2ccc(NC(C)=O)cc2)c2sc(-c3ccccc3)cc2n1	TAAR1 antagonist 55.1 (no result: Platelet DG rel, VLA-4 inh, Rce1 inh) | TAAR1 nonsel count 51.9 | TAAR1 ant conf 50.4 | Ga16 nonsel ag inactive | TAAR1 ag count inactive
CN(C)c1ccc(CC(=O)N2CCCCC2c2cc(C(=O)Nc3cccc(C#N)c3)no2)cc1 (stereo not drawn)	none (no result: Platelet DG rel, VLA-4 inh, Rce1 inh)
O=C(CCN1C(=O)CSc2ccccc21)Nc1ccc(C(F)(F)F)cc1	TAAR1 antagonist 61.7 (no result: Platelet DG rel, Rce1 inh) | TAAR1 nonsel count inactive | TAAR1 ant conf inactive | Ga16 nonsel ag inactive | TAAR1 ag count inactive
COC(=O)c1ccccc1-c1ccc(/C=N/Nc2nc(N3CCCC3)nc(N3CCCC3)n2)o1	TAAR1 antagonist 69.0 | TAAR1 nonsel count inactive | TAAR1 ant conf inactive | Ga16 nonsel ag inactive | TAAR1 ag count inactive
Cc1ccc(NC(=O)CN2CCc3cc4c(cc3C2)OCCCO4)cc1C	none
COc1cccc(-c2nc(C(=O)NCC3CCCO3)cc3c2[nH]c2ccccc23)c1 (stereo not drawn)	TAAR1 antagonist 76.8 | TAAR1 nonsel count 25.9 | TAAR1 ant conf inactive | Ga16 nonsel ag inactive | TAAR1 ag count inactive
Cc1ccc(N(Cc2cc3ccc(C)cc3[nH]c2=O)C(=O)c2ccco2)c(C)c1	TAAR1 antagonist 103.6 | TAAR1 nonsel count inactive | TAAR1 ant conf inactive | Ga16 nonsel ag inactive | TAAR1 ag count inactive
COc1ccccc1N(CC(=O)NCCSCc1ccc(C)cc1)S(=O)(=O)c1ccccc1	TAAR1 antagonist 84.0 | TAAR1 nonsel count 26.8 | TAAR1 ant conf 51.3 | Ga16 nonsel ag inactive | TAAR1 ag count inactive
O=C(Nc1nccs1)c1cc(-c2ccccc2)nc2ccccc12	TAAR1 antagonist 66.0 | TAAR1 nonsel count 28.3 | TAAR1 ant conf 54.3 | Ga16 nonsel ag inactive | TAAR1 ag count inactive
Cc1c(C(=O)NCc2cccc(Cl)c2)sc(=O)n1Cc1ccc(F)cc1	none (no result: Platelet DG rel, VLA-4 inh, Rce1 inh)
CCCCN(C(=O)c1ccccc1F)c1c(N)n(CCC)c(=O)[nH]c1=O	none
CN1/C(=C\C=O)C(C)(C)c2ccccc21	none
COc1ccccc1N1CCN(Cc2ccco2)CC1	none
